Data set [1] has as its system Plasmodium falciparum. As to the kind of experiment: Antimalarial activity against chloroquine-resistant Plasmodium falciparum FcB1. In kind it is functional, organism-based. Put shortly:
(§1)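 Asexual P. falciparum grown in culture at 37°C under 5% CO2 and exposed to drug dilutions for 48 h. Growth inhibition measured by radioactive micromethod. IC50 read graphically from concentration vs % growth inhibition; mean of at least three independent experiments.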

For data set [2], the system named is Mus musculus. As to the kind of experiment: Toxicity against intraperitoneally dosed Swiss mouse. The data set is classed as organism-based. The conditions noted are these: in vivo, ip. Put shortly: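 Acute toxicity: noninfected Swiss mice (two to five per dose) given a single i.p. injection. LD50 is the dose killing 50% of mice within 60 days.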
The subject of data set [3] is Mus musculus. As to the kind of experiment: Toxicity against Plasmodium vinckei petteri infected mice (Mus musculus) at 25 mg/kg, intraperitoneally after 4 days. In kind it is organism-based. Set-up: dose 25 mg/kg, route intraperitoneal. The conditions noted are these: in vivo, ip, 96 h. An outline of the steps:
(§2)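 Subacute toxicity: P. vinckei petteri-infected mice dosed on four consecutive days (day 0–3) at 10, 25 or 50 mg/kg/day p.o., i.p. or s.c. Five mice per dose and route.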

The test system of data set [4] is Plasmodium vinckei petteri. As to the kind of experiment: Antimalarial activity against Plasmodium vinckei petteri infected orally dosed Swiss Albino mice (Mus musculus). The data set is classed as functional. The conditions noted are these: for ED50 / ED90: Plasmodium vinckei, po. An outline of the steps: (§3)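 Four-day suppressive test: groups of five female Swiss albino mice infected i.p. on day 0 with 2 × 10^7 parasitized red cells, then dosed once daily for 4 days (i.p., p.o. or s.c.; DMSO vehicle, chloroquine in 0.9% NaCl). Parasitemia read on day 4 vs untreated controls; ED50/ED90 as % growth inhibition; CD50/CD90 = cure (no parasites at 60 days).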

Data set [5] concerns Plasmodium falciparum. In words: Antimalarial activity against chloroquine-resistant Plasmodium falciparum FcM29. The data set is classed as functional, organism-based. An outline of the steps: as §1
For data set [6], the system named is Plasmodium falciparum. As to the kind of experiment: Antimalarial activity against chloroquine-sensitive Plasmodium falciparum F32. In kind it is functional, organism-based. An outline of the steps: as §1
Data set [7] deals with Plasmodium vinckei petteri. In words: Antimalarial activity against Plasmodium vinckei petteri infected intraperitoneally dosed Swiss Albino mice (Mus musculus). The conditions noted are these: for ED50 / ED90: Plasmodium vinckei, ip; for ED50: read-out: ED50; for ED90: read-out: ED90. The data set is classed as functional. An outline of the steps: as §3
Data set [8] has as its system Mus musculus. In words: Toxicity against Plasmodium vinckei petteri infected mice (Mus musculus) at 50 mg/kg, perorally after 4 days. The conditions noted are these: in vivo, po, 96 h. Also on record: dose 50 mg/kg, route oral. The data set is classed as organism-based. An outline of the steps:
as §2

Data set [9] concerns Plasmodium vinckei petteri. As to the kind of experiment: Antimalarial activity against Plasmodium vinckei petteri infected subcutaneously dosed Swiss Albino mice (Mus musculus). In kind it is functional. The conditions noted are these: for ED50 / ED90: Plasmodium vinckei, sc. An outline of the steps: as §3
Data set [10] concerns Mus musculus. In words: Toxicity against Swiss mouse at 400 mg/kg, po after 4 days. The conditions noted are these: in vivo, 96 h. Also on record: dose 400 mg/kg, route oral. The data set is classed as organism-based. Put shortly: (§4)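 Healthy Swiss mice given 100, 200 or 400 mg/kg/day p.o. by gavage for four consecutive days; two to four mice per dose, two experiments. One mouse killed per dose on days 5, 30 and 60. Organs examined against NaCl- or DMSO-treated controls, with H&E sections of stomach.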

The subject of data set [11] is Mus musculus. In words: Toxicity against Swiss mouse at 200 mg/kg, po after 4 days. In kind it is organism-based. Set-up: dose 200 mg/kg, route oral. The conditions noted are these: in vivo, 96 h. An outline of the steps: as §4
The subject of data set [12] is Mus musculus. As to the kind of experiment: Toxicity against Swiss mouse at 100 mg/kg, po after 4 days. The data set is classed as organism-based. Also on record: dose 100 mg/kg, route oral. The conditions noted are these: in vivo, 96 h. An outline of the steps: as §4

By IC50 is commonly meant the concentration needed to halve the response being measured. The low end stands for greater potency, the high end for weaker potency. As usually defined, the LD50 is the dose at which mortality reaches 50%. The term ED50 denotes the midpoint of the dose-response relation. As for `CC(C)C1=C[C@H]2OC3(CCC(NCCNc4ccnc5cc(Cl)ccc45)CC3)OO[C@@]2(C)CC1.O=[N+]([O-])O` (stereo partly drawn), the IC50 in the data set with Plasmodium falciparum [1] is 21 nM; in the data set on Plasmodium falciparum [5], 16 nM; in the data set with Plasmodium falciparum [6], 25 nM. Also, the LD50 with Mus musculus [2] is 70 mg/kg/day. Moreover, the Activity result with Mus musculus [3] and in the data set on Mus musculus [8] was “Non-toxic” each time. Further, the CD50 in data set [4] came to 24 mg/kg/day; in [7], 3 mg/kg/day; in data set [9], 3 mg/kg/day. For the same molecule, the CD90 in data set [4] is recorded as 46 mg/kg/day; in data set [7] it was 9 mg/kg/day; in [9], 8 mg/kg/day. Also, the ED50 in data set [4] was determined as 16 mg/kg/day; in [7] it was 0.7 mg/kg/day; in data set [9], 2 mg/kg/day. Moreover, the figures for the ED90 in [4], in [7] and in data set [9] were 34 mg/kg/day, 8 mg/kg/day and 6 mg/kg/day, respectively.
In the case of `CC(C)C1=C[C@H]2OC3(CCC(NCCNc4ccnc5cc(Cl)ccc45)CC3)OO[C@@]2(C)CC1` (stereo partly drawn), the Activity entry with Mus musculus [10], in the data set on Mus musculus [11] and in the data set with Mus musculus [12] was “Non-toxic” throughout. In addition, the CD50 was found to be 12 mg/kg/day in data set [4], 5 mg/kg/day in [7] and 5 mg/kg/day in data set [9]. Also, the figures for the CD90 in [4], in data set [7] and in data set [9] were 24 mg/kg/day, 8 mg/kg/day and 8 mg/kg/day, respectively. Also, the ED50 in data set [4] worked out at 4 mg/kg/day; in data set [7] it was 0.7 mg/kg/day; in data set [9], 1.5 mg/kg/day. Moreover, the values for the ED90 in data set [4], in data set [7] and in [9] were 9 mg/kg/day, 8 mg/kg/day and 9 mg/kg/day, respectively.

Source of the values: ChEMBL document CHEMBL1147097, “Trioxaquines are new antimalarial agents active on all erythrocytic forms, including gametocytes” (Antimicrob Agents Chemother, 2007).
